{"source": "paper PMC11047177", "about": "(ESMO Open, 2024)", "key": {"[1]": {"assay": "Plasma PF-06939999 pharmacokinetics, noncompartmental", "assay_type": "in vivo, human", "how_it_was_run": "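Test compound given orally on an empty stomach. Part 1 had intensive plasma sampling on cycle 1 day 1 and day 15; part 2 had sparse sampling. Plasma was assayed by a validated method with LLOQ 0.250 ng/ml; values below LLOQ were set to zero for summaries. Noncompartmental analysis was done within a dosing interval. Rac was based on AUCτ. Parameters were summarised by dose, cycle and day as geometric means.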"}, "PRMT5": {"molecular_target": "PRMT5 (Homo sapiens, UniProt O14744)", "sequence (O14744 whole entry)": "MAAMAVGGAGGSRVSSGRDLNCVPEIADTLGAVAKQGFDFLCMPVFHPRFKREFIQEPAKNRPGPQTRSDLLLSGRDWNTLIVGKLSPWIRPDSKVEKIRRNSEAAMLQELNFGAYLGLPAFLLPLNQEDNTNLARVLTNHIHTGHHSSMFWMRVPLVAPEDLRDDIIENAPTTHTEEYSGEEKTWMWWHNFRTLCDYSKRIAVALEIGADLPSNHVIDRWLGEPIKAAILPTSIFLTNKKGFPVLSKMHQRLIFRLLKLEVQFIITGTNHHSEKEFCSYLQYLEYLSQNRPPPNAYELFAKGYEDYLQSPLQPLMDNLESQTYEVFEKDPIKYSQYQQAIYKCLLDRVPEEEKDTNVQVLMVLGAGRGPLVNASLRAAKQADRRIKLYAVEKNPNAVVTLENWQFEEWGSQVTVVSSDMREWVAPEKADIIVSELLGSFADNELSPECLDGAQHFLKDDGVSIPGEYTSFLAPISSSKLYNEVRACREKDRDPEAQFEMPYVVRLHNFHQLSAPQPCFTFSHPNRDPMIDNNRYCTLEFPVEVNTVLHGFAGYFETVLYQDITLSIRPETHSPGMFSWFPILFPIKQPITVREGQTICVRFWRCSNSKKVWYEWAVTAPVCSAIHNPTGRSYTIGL", "sequence (Q9BQA1 whole entry partner)": "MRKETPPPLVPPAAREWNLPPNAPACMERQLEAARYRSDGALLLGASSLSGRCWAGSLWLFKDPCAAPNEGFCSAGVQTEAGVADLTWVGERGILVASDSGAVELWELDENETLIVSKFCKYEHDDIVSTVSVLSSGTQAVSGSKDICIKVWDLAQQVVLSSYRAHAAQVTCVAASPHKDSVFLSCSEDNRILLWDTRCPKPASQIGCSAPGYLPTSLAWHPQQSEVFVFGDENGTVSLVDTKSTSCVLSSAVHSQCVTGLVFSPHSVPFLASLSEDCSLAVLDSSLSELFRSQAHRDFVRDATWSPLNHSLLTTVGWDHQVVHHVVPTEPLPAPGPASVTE", "assay": "Plasma SDMA pharmacodynamics by LC/MS", "assay_type": "in vivo", "how_it_was_run": "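Plasma SDMA, a catabolic product of PRMT5 activity, was measured by LC/MS during oral test-compound dosing. Part 1 samples: pre-dose, 2 and 6 h on C1D1; 12 h C1D1 or pre-dose C1D2; pre-dose C1D8; pre-dose, 2 and 6 h on C1D15; pre-dose C1D22, C2D1 and C3D1. Part 2 samples: pre-dose C1D1, C1D8, C1D15, C1D22, C2D1, C3D1 and end of treatment.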"}}, "note": "“Also recorded” adds a separate entry of the source."}
{"smiles": "Cc1ncnc2c1ccn2[C@@H]1C[C@H](Oc2cc(C(F)F)c(F)c3c2CNCC3)[C@@H](O)[C@H]1O", "note": "[PF-06939999]", "values": [{"measurement": "Dose dependence of exposure (AUCτ and Cmax)", "setting": "[1]; 0.5 mg q.d. to 6 mg b.i.d.", "value": "exposure increased with dose; also recorded: increased in a dose-dependent manner"}, {"measurement": "Variability of AUCτ", "setting": "[1]; RP2D, 6 mg q.d.", "value": 38, "unit": "%"}, {"measurement": "Variability of Cmax", "setting": "[1]; RP2D, 6 mg q.d.", "value": 26, "unit": "%"}, {"measurement": "Time to steady-state PK", "setting": "[1]; b.i.d. and q.d. regimens", "value": "≤ 15", "unit": "days"}, {"measurement": "Effective half-life", "setting": "[1]; indicated by Rac after b.i.d. dosing", "value": "> 24", "unit": "h"}, {"measurement": "Plasma SDMA inhibition", "setting": "PRMT5; 14-28 days post-dose, 0.5 mg q.d. or b.i.d.", "value": "~60", "unit": "%"}, {"measurement": "Plasma SDMA inhibition", "setting": "PRMT5; RP2D, 6 mg q.d.", "value": "around 80%"}]}
